Data set [1] in a line: Kinetic solubility of compound in PBS at pH 6.5 by HPLC analysis. The following applies: read-out: Kinetic_solubility. It counts as physicochemical.
In data set [2] the test system is Plasmodium falciparum. As to the kind of experiment: Antiplasmodial activity against Plasmodium falciparum mature stage V gametocyte assessed as inhibition of female gametocyte formation by luciferase reporter assay. It counts as functional, organism-based. (In general: In a reporter assay the amount or activity of a reporter protein is the signal.)
Data set [3] concerns Plasmodium falciparum. As to the kind of experiment: Antiplasmodial activity against asexual blood stage Plasmodium falciparum 3D7 infected in human RBC assessed as parasite growth inhibition incubated for 72 hrs by SYBR Green dye based fluorescence assay. The settings on record: Plasmodium falciparum, 3D7, Erythrocyte, 72 h. It is filed as functional, organism-based. Summed up:
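Blood-stage cultures at 2% hematocrit, human O+ RBCs, RPMI 1640 + 25 mM HEPES, 0.5% Albumax-I, 23 mM bicarbonate, 92 μM hypoxanthine. Start at 0.5% parasitemia; 72 h at 37°C, 5% CO₂; freeze-thaw, then SYBR Green in saponin/Triton lysis buffer, 4 h RT dark; fluorescence ex 485/em 535 nm. 10-point curves, technical duplicates or triplicates, final 0.5% DMSO; four-parameter fit gives EC₅₀; mean ± std dev of biological replicates.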

Data set [4] deals with Plasmodium falciparum. As to the kind of experiment: Antiplasmodial activity against chloroquine resistant Plasmodium falciparum Dd2-GC03 mutant replaced with 3D7 pfcrt sequence at endogenous pfcrt Dd2 locus infected in human RBC assessed as parasite growth inhibition incubated for 72 hrs by SYBR Green dye based fluorescence assay. It counts as functional, organism-based. The settings on record: Erythrocyte. The essentials:
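Gene-edited Dd2 lines with the endogenous pfcrt locus replaced by zinc-finger nuclease editing. Concentration-response curves run with technical duplicates at each concentration; values are the average of two biological replicates, with std dev given where more replicates were collected.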

Data set [5] concerns Plasmodium falciparum. As to the kind of experiment: Antiplasmodial activity against chloroquine and pyrimethamine resistant Plasmodium falciparum 7G8 infected in human RBC assessed as parasite growth inhibition incubated for 72 hrs by SYBR Green dye based fluorescence assay. The settings on record: 7G8, Erythrocyte. It is filed as functional, organism-based.
For data set [6], the system named is Plasmodium falciparum. As to the kind of experiment: Antiplasmodial activity against Plasmodium falciparum NF54 infected in human RBC assessed as parasite growth inhibition incubated for 72 hrs by SYBR Green dye based fluorescence assay. It counts as functional, organism-based. The following applies: NF54, Erythrocyte.
The subject of data set [7] is Plasmodium falciparum. As to the kind of experiment: Antiplasmodial activity against lab-derived ELQ300 resistant Plasmodium falciparum Dd2-PfCytB mutant infected in human RBC assessed as parasite growth inhibition incubated for 72 hrs by SYBR Green dye based fluorescence assay. It is filed as functional, organism-based. The settings on record: Erythrocyte.
The test system of data set [8] is Plasmodium falciparum. As to the kind of experiment: Antiplasmodial activity against lab-derived MMV390048 resistant Plasmodium falciparum Dd2-Pfpi4K mutant infected in human RBC assessed as parasite growth inhibition incubated for 72 hrs by SYBR Green dye based fluorescence assay. It counts as functional, organism-based. The following applies: Erythrocyte.
Data set [9] in a line: Inhibition of hemozoin formation in sorbitol-synchronized early ring stage plasmodium falciparum NF54 trophozoites assessed as fold increase in free heme-Fe level at 3 times EC50 incubated for 32 hrs by flow cytometry analysis. It counts as functional. Summed up:
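Trophozoites were saponin-released (0.05%), PBS-washed, counted by flow cytometry, then hypotonically lysed and sonicated. Heme was fractionated with HEPES, SDS, pyridine and NaOH and read as Fe(III)heme–pyridine absorbance against a heme standard curve (fg/cell). Three biological replicates; Student's t-test.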
(Flow cytometry measures light scatter and fluorescence of single cells or particles in a stream.)

The test system of data set [10] is Plasmodium falciparum. As to the kind of experiment: Antiplasmodial activity against Rac-N-(Pyridin-3-yl(1-(o-tolyl)-1H-tetrazol-5-yl)methyl)-N-(3-(trifluoromethyl)benzyl)Cyclopropanamine resistant Plasmodium falciparum 3D7 clone F2-H12 ring-stage parasite assessed as parasite growth inhibition incubated for 72 hrs by SYBR Green and MitoTracker Deep Red FM dye based flow cytometry. It counts as functional, organism-based. The essentials: (§1)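 Clonal 3D7-A10 lines recovered after single-step selection; ring stages at 0.2% parasitemia, 1% hematocrit in RPMI-1640 with 0.5% Albumax. 72 h exposure to a 10-point 2-fold dilution series in duplicate with DMSO controls, final DMSO <0.5%. Survival read by flow cytometry, SYBR Green as nuclear stain and MitoTracker Deep Red FM as vital dye. EC₅₀ and EC₉₀ reported with fold shift relative to parental 3D7-A10.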

The subject of data set [11] is Plasmodium falciparum. As to the kind of experiment: Antiplasmodial activity against Rac-N-(Pyridin-3-yl(1-(o-tolyl)-1H-tetrazol-5-yl)methyl)-N-(3-(trifluoromethyl)benzyl)Cyclopropanamine resistant Plasmodium falciparum 3D7 clone A10 ring-stage parasite assessed as parasite growth inhibition incubated for 72 hrs by SYBR Green and MitoTracker Deep Red FM dye based flow cytometry. It counts as functional, organism-based. Summed up: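 Resistant clonal lines were tested as ring stages at 0.2% parasitemia and 1% hematocrit in RPMI-1640 with 0.5% Albumax. A 10-point 2-fold dilution series was run in duplicate with DMSO controls, final DMSO <0.5%, for 72 h. Survival was read by flow cytometry with SYBR Green as nuclear stain and MitoTracker Deep Red as vital dye. EC50 and EC90 were derived.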

Data set [12] concerns Plasmodium falciparum. As to the kind of experiment: Antiplasmodial activity against Rac-N-(Pyridin-3-yl(1-(o-tolyl)-1H-tetrazol-5-yl)methyl)-N-(3-(trifluoromethyl)benzyl)Cyclopropanamine resistant Plasmodium falciparum 3D7 clone F2-A10 ring-stage parasite assessed as parasite growth inhibition incubated for 72 hrs by SYBR Green and MitoTracker Deep Red FM dye based flow cytometry. It counts as functional, organism-based. The essentials:
as §1

Data set [13] relates to Plasmodium falciparum. As to the kind of experiment: Antiplasmodial activity against chloroquine and pyrimethamine resistant Plasmodium falciparum Dd2 infected in human RBC assessed as parasite growth inhibition incubated for 72 hrs by SYBR Green dye based fluorescence assay. It is filed as functional, organism-based. The following applies: Dd2, Erythrocyte. The essentials: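 O+ human RBCs at 2% hematocrit and 0.5% starting parasitemia, in RPMI 1640 with 25 mM HEPES, 0.5% Albumax-I, bicarbonate and hypoxanthine. Serial dilutions in triplicate, 0.5% DMSO final, 72 h at 37°C, 5% CO2. Frozen at −80°C, lysed with SYBR Green in saponin/Triton buffer for 4 h in the dark. Ex 485/em 535 nm. EC50 from four-parameter fit; biphasic fit where curves were biphasic.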

Data set [14] has as its system Plasmodium falciparum. As to the kind of experiment: Antiplasmodial activity against piperaquine and pyrimethamine resistant Plasmodium falciparum RF12 infected in human RBC assessed as parasite growth inhibition incubated for 72 hrs by SYBR Green dye based fluorescence assay. The following applies: RF12, Erythrocyte. It is filed as functional, organism-based.
For data set [15], the system named is Plasmodium falciparum. As to the kind of experiment: Antiplasmodial activity against Rac-N-(Pyridin-3-yl(1-(o-tolyl)-1H-tetrazol-5-yl)methyl)-N-(3-(trifluoromethyl)benzyl)Cyclopropanamine resistant Plasmodium falciparum 3D7 clone F1-E4 ring-stage parasite assessed as parasite growth inhibition incubated for 72 hrs by SYBR Green and MitoTracker Deep Red FM dye based flow cytometry. It counts as functional, organism-based. The essentials:
as §1

Data set [16] deals with Hemozoin. As to the kind of experiment: Inhibition of Beta-hematin assessed as bis-pyridyl-Fe(III)PPIX complex formation incubated for 5 hrs by NP40 detergent-mediated colorimetric assay.
Data set [17] relates to Plasmodium falciparum. As to the kind of experiment: Antiplasmodial activity against Rac-N-(Pyridin-3-yl(1-(o-tolyl)-1H-tetrazol-5-yl)methyl)-N-(3-(trifluoromethyl)benzyl)Cyclopropanamine resistant Plasmodium falciparum 3D7 clone F2-A11 ring-stage parasite assessed as parasite growth inhibition incubated for 72 hrs by SYBR Green and MitoTracker Deep Red FM dye based flow cytometry. It counts as functional, organism-based. The essentials: as §1

Data set [18] deals with Plasmodium falciparum. As to the kind of experiment: Antiplasmodial activity against Rac-N-(Pyridin-3-yl(1-(o-tolyl)-1H-tetrazol-5-yl)methyl)-N-(3-(trifluoromethyl)benzyl)Cyclopropanamine resistant Plasmodium falciparum 3D7 clone F1-B6 ring-stage parasite assessed as parasite growth inhibition incubated for 72 hrs by SYBR Green and MitoTracker Deep Red FM dye based flow cytometry. It counts as functional, organism-based. The essentials:
as §1

≈ marks a conversion by molar mass, not a printed value. Where only a bound is given, the exact number is not on record here.

For `Cc1ccccc1-n1nnnc1C(c1cccnc1)N(Cc1cccc(C(F)(F)F)c1)C1CC1` (racemic), the solubility kinetic in data set [1] was 1.5 µg/mL (≈ 3.23 µM). Besides, the EC50 in data set [2] was above 25000 nM; in data set [3], 380 nM; in data set [4] it was 890 nM; in [5], 180 nM; in [6], 480 nM; in data set [7] it was 850 nM. The EC50 in [8] turned out to be 750 nM; in data set [10] (3D7 clone F2-H12, 72 h), 640 nM; in [11] (3D7 clone A10, 72 h), 300 nM; in [12] (3D7 clone F2-A10, 72 h) it was 830 nM; in data set [13], 540 nM; in data set [14], 610 nM. Also, the EC50 in data set [15] (3D7 clone F1-E4, 72 h) amounted to 740 nM; in data set [17] (3D7 clone F2-A11, 72 h), 670 nM; in data set [18] (3D7 clone F1-B6, 72 h), 550 nM. In addition, the “fold change (FC)” value in data set [9] is listed as 6. Further, the EC90 in data set [10] (3D7 clone F2-H12, time 72 hrs) was 1300 nM; in data set [11] (3D7 clone A10, time 72 hrs), 590 nM; in data set [12] (3D7 clone F2-A10, time 72 hrs), 1500 nM; in data set [15] (3D7 clone F1-E4, time 72 hrs), 1500 nM; in data set [17] (3D7 clone F2-A11, time 72 hrs) it was 1300 nM; in [18] (3D7 clone F1-B6, time 72 hrs), 1100 nM. The 50% inhibitory concentration (IC50) in data set [16] was 76000 nM.

Usually EC50 stands for the midpoint of the concentration-response curve. The EC90 is the concentration needed for an effect of 90%. For orientation: IC50 means the concentration that inhibits the measured activity by half.

These data come from ChEMBL document CHEMBL5149972, “Novel Antimalarial Tetrazoles and Amides Active against the Hemoglobin Degradation Pathway in Plasmodium falciparum” (J Med Chem, 2021).
